# Compound activity as filed in PubChem BioAssay.
# KCNQ1 pot: potentiators or activators of KCNQ1 channel, primary screen, cell-based, thallium flux, high-throughput. CHO-K1 KCNQ1, thallium flux FluxOR fluorescence; active compounds read high. 310,000 tested, 0.35% active. Potassium voltage-gated channel subfamily KQT member 1 (Homo sapiens), P51787. B-score at 10 µM;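 active = fluorescence ratio B-score, a plate-corrected score, at least three library SD, with initial intensity B-score within 5 SD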
#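 System: CHO-K1 cells stably expressing KCNQ1 / Medium: assay buffer for compound exposure, DMSO matched across wells / Reagent: thallium- and potassium-containing depolarizing buffer / Compound: one concentration, matched DMSO / Incubation: 20 min compound pretreatment at room temperature / Measured by: kinetic FluxOR fluorescence, 10 s baseline plus 110 s post-stimulus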
# hERG protect: hERG rescue from dofetilide block, primary screen, cell-based, CHO-hERG, FluxOR thallium flux, dofetilide IC70; Voltage-gated inwardly rectifying potassium channel KCNH2 (Homo sapiens), Q12809; dofetilide IC70 present; activation (rescue from dofetilide block), less the hit threshold, % at 10 µM; 310,000 tested, 0.51% active; AID 1511, 2009;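 active = activation above the mean of controls blocked by dofetilide plus 5 SD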;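 also: thallium influx through hERG after potassium depolarization seen as dye fluorescence rise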
# KCNK3 inh: human KCNK3 channel inhibitors, primary screen, CHO cells, FluxOR thallium flux, B-score. Potassium channel subfamily K member 3 (Homo sapiens), O14649. FluxOR fluorescence; active compounds read low. B-score at 10 µM. 340,000 tested, 0.84% active;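 active = B-score under library mean minus 4 SD, starting fluorescence ratio at most library mean plus 5 SD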;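 also: more negative B-score means stronger inhibition of thallium flux through KCNK3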
# Kir21 block: inhibitors of mouse Kir2.1 inward-rectifier potassium channel; HEK293-Kir2.1, FluxOR thallium flux fluorescence; active compounds read low; B-score at 10 µM; Inward rectifier potassium channel 2 (Mus musculus), P35561; 310,000 tested, 0.85% active;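 active = fluorescence ratio B-score at or below minus 3 SD of library scores, with starting-brightness B-score within 2 SD, cut at about -4.2 in these data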;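 also: channel flux triggered by added potassium and thallium sulfate stimulus; B-score of peak minus minimum fluorescence over baseline after thallium stimulus; more negative B-score means stronger Kir2.1 block with less thallium influx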
# Target sequence (P35561 whole entry, looked up): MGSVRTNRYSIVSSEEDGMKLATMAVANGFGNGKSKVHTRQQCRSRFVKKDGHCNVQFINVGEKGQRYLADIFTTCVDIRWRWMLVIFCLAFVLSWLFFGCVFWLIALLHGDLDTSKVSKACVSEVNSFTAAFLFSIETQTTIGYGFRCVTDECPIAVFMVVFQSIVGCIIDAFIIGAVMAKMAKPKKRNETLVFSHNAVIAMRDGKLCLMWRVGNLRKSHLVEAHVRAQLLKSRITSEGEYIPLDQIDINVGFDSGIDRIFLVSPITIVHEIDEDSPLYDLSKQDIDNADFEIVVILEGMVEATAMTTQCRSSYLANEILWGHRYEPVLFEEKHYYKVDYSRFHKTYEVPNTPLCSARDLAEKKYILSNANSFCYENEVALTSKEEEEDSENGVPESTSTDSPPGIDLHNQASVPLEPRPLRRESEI
# KCNK9 inh: KCNK9 potassium channel inhibitors, primary screen, HEK293 cells, thallium flux; B-score at 10 µM; FluxOR thallium flux fluorescence; active compounds read low; AID 488922, 2010; 310,000 tested, 1.2% active;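 active = ratio B-score over 3 SD below the library mean, with starting fluorescence within 5 SD of its mean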;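 also: negative B-score means less thallium flux so channel inhibition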
# KCNQ1 inh: inhibitors of human KCNQ1 channel, primary screen, cell-based, thallium flux, high-throughput. AID 2642, 2010. B-score at 10 µM. 310,000 tested, 1.3% active. CHO-K1 KCNQ1, FluxOR thallium flux fluorescence; active compounds read high. Potassium voltage-gated channel subfamily KQT member 1 (Homo sapiens), P51787;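 active = compounds whose thallium flux B-score, printed positive for inhibition, exceeds three library SD while starting fluorescence stays within three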;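 also: channel opened by potassium depolarization with thallium stimulus after 20 min compound exposure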
# KCNK9 inh conf: KCNK9 potassium channel inhibitors, confirmation, HEK293 cells, thallium flux, duplicate; 4,900 tested, 43% active; inhibition, % at 10 µM; FluxOR thallium flux fluorescence; shares compounds with KCNK9 inh; AID 492992, 2010;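 active = thallium signal inhibited by more than 5 SD of the compound-free buffer control wells, on both duplicate plates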;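 also: 0% = assay buffer control wells without compound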
# Kir21 sel: mouse Kir2.1 channel inhibition, confirmation, selectivity assay for KCNK9 modulator project, cell-based, HEK293, thallium flux. shares compounds with KCNK9 inh. Kir2.1 cells, FluxOR thallium flux fluorescence. inhibition, % at 10 µM. 4,900 tested, 4% active. AID 492993, 2010;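 active = thallium signal drop more than 5 SD beyond the mean of the no-compound control wells, seen in both duplicate plates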;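 also: signal is fluorescence rise after thallium addition divided by baseline fluorescence; plate controls were assay buffer only for no effect and full block by chlorpromazine control for full effect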
# KCNK9 uninduced: thallium flux in non-induced HEK293 cells, confirmation, counter-screen for KCNK9 inhibitor project, cell-based, second counter screen, non-induced KCNK9-HEK293. 4,900 tested, 40% active. inhibition, % at 10 µM. AID 492997, 2010. shares compounds with KCNK9 inh. FluxOR thallium flux;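 active = thallium signal drop beyond 5 SD of the untreated control mean, on both duplicate plates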;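 also: plate controls were buffer only IC0 wells for no effect and SID17386958 at its maximal inhibitory level for full effect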
# Starred values were filed as active, the others as inactive; i = inactive; . = not tested or not shown. A selection: hits, their analogues and other compounds. The true share with any hit is near 3.8%.
SMILES,KCNQ1 pot,hERG protect,KCNK3 inh,Kir21 block,KCNK9 inh,KCNQ1 inh,KCNK9 inh conf,Kir21 sel,KCNK9 uninduced
Cc1cccc(CN2CCC(Oc3ccc(C(=O)N4CCCCC4)cc3)CC2)c1,i,-9,i,-4.2,i,i,.,.,.
CN(C)c1ccc(-c2c(-c3ccc4c(c3)OCO4)noc2-c2ccsc2)cn1,i,-19,i,-1.4,-8.7*,i,50%*,i,47%*
CC(=O)c1ccc(OCCCC(=O)Nc2ccc(C)c(S(=O)(=O)N3CCCCC3)c2)cc1,.,.,i,.,.,.,.,.,.
CCC(C)(C)NC(=O)C(c1ccc(OC)cc1)N(C(=O)CCC(=O)Nc1cc(C)on1)c1cc(OC)ccc1OC (centres undefined),i,-6,i,0,i,i,.,.,.
CCCN1CCCc2cc(CN(CCCN3CCOCC3)C(=O)Nc3ccc(OCC)cc3)ccc21,i,-1,i,0.02,i,i,i,i,i
O=c1c(-c2cccc([N+](=O)[O-])c2)[n+]([O-])c2ccccc2n1O,i,-10,i,0.43,i,i,.,.,.
Cc1cc(OCc2nc(N)nc(N)c2-c2ccc(Cl)c(Cl)c2)ccc1[N+](=O)[O-],.,.,i,.,.,.,.,.,.
CCN(Cc1ccccc1)C(c1ccc(Cl)cc1)c1nnnn1C(C)(C)C (centres undefined),i,-3,i,0.87,-10*,i,59%*,i,54%*
CN(CC(=O)N1CCN(Cc2ccccc2)CC1)C(=O)Cc1cccc2ccccc12,.,.,i,.,.,.,.,.,.
CCOC(=O)c1coc(C(=O)OCC)c1C(=O)OCC,.,.,i,.,.,.,.,.,.
CCOc1cc(CN2CCN(c3cccc(C(F)(F)F)c3)CC2)ccc1OC,i,-4,i,2.9,i,i,i,i,i
CS(=O)(=O)c1ccc(C(=O)Nc2ccc(N3CCOCC3)cc2)c(Cl)c1,i,-8,i,-0.19,i,i,.,.,.
CC1(C)Cc2ccccc2C(N/N=C/c2ccc(Cl)cc2)=N1,i,-12,i,-0.03,i,i,i,i,i
Cc1ccnc(Nc2nc(-c3c(C)nc4sccn34)cs2)c1,i,-14,i,4,-17*,i,40%*,i,28%*
O=C(COc1ccccc1Cl)N(Cc1cccs1)C1CCS(=O)(=O)C1 (centres undefined),i,-5,i,-1.5,i,i,.,.,.
CCOc1ccc(-c2cc(NC(=O)c3c(F)cccc3F)c(C(=O)O)s2)cc1,i,-11,i,2.5,i,i,i,i,i
CC1(C)CC(=O)c2cc(OCC(=O)N3CCN(c4ccccc4F)CC3)ccc2O1,i,-9,i,-0.22,i,i,.,.,.
CCn1cc(CN2CCC(n3nccc3NC(=O)c3ccc(OC)cc3)CC2)cn1,i,-2,i,0.68,i,i,.,.,.
COc1ccc(C(C)=O)cc1CSc1nc2ccccc2c(=O)n1-c1ccccc1C,i,-5,i,-0.79,-9*,i,32%*,i,32%*
COc1ccc(C2CC(c3cccs3)=Nc3ccccc3S2)cc1 (centres undefined),i,-2,i,0.17,-12*,i,52%*,i,36%*
Cc1ccc(Cl)cc1Nc1nc(-c2sc(NC(=O)C(C)(C)C)nc2C)cs1,i,-14,i,-0.58,-13*,i,56%*,i,i
Cc1sc(NC(=O)c2ccccc2)c(C(=O)c2ccccc2)c1C,i,-10,i,2.3,i,i,i,i,i
Brc1ccc(Oc2ncc(CN3CCN(c4ccccc4)CC3)s2)cc1,i,-2,i,-0.84,i,i,i,i,i
O=C(N/N=C/c1c[nH]c2ccc(Br)cc12)c1ccn(Cc2ccc(Cl)cc2)n1,i,-4,i,2.8,-15*,i,49%*,i,i
CC1Nc2ncnc(N3CCc4ccccc4C3)c2N(Cc2ccc(Cl)cc2)C1=O (centres undefined),i,-7,i,0,-11*,i,34%*,i,30%*
SMILES,KCNQ1 pot,hERG protect,KCNK3 inh,Kir21 block,KCNK9 inh,KCNQ1 inh,KCNK9 inh conf,Kir21 sel,KCNK9 uninduced
NC(=O)c1ccc(C2SCC(=O)N2CCc2ccccc2)cc1 (centres undefined),.,.,i,.,.,.,.,.,.
COc1ccccc1OCCSc1nnnn1-c1ccc(C)cc1,i,-9,i,-0.08,i,i,i,i,i
Cn1cc(CN2CCCC(CO)(Cc3ccccc3)C2)c2ccccc21 (centres undefined),i,-10,i,-1.7,i,i,i,i,28%*
CC1Cc2ccccc2N1C(=O)CSc1nnc2c(n1)[nH]c1ccc(F)cc12 (centres undefined),i,-4,i,-2,i,i,.,.,.
COc1ccc(CN2CCN(Cc3cccc(Oc4ccccc4)c3)CC2)c(OC)c1OC,i,-14,i,-2.6,i,i,i,i,i
COc1cccc(C(=O)C2CCCN(C/C=C/c3ccccc3OC)C2)c1 (centres undefined),i,-33,i,0.02,i,i,i,i,i
O=C(NCCc1ccc(O)c(O)c1)C1COc2ccccc2O1 (centres undefined),i,-8,i,-0.52,i,i,.,.,.
Cc1nn2c(N3CCN(c4ccccn4)CC3)cc(C(C)C)nc2c1-c1ccccc1,i,-7,i,-0.47,-12*,i,63%*,i,38%*
O=C(/C=C/c1ccc(Cl)cc1)NC(=S)Nc1ccc(CN2CCOCC2)cc1,i,-8,i,0.2,i,i,.,.,.
C/C(=N\Nc1cc(C(F)(F)F)ccc1Cl)c1ccccc1O,i,-12,i,0.49,i,i,i,i,i
